Each structure is given as a SMILES string. Some results are limits rather than exact numbers.

The test system of assay [1] is A549. The experiment in a line: Cytotoxicity against human A549 cells assessed as cell viability after 48 hrs. In kind it is functional, cell-based. Conditions: A549, 48 h. The method in brief:
(§1)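 Cells from ATCC grown in MEM with Earle's salts, L-glutamine, 10% FBS, vitamins, essential amino acids, sodium pyruvate, penicillin/streptomycin, 37 °C, 5% CO2. Exponentially growing cells seeded at 5 × 10^3 per well, adhered 16 h, then exposed 48 h to increasing concentrations from DMSO stocks (final DMSO 0.5% v/v). Resazurin fluorescence read (ex 530/em 590 nm), blank-subtracted, expressed as survival versus control wells. IC50 given as mean ± standard deviation, three experiments in triplicate.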

The subject of assay [2] is DLD-1. The experiment in a line: Cytotoxicity against human DLD1 cells assessed as cell viability after 48 hrs. The following applies: DLD-1, 48 h. The format is functional, cell-based. The method in brief: as §1
Assay [3] can be described thus: Cytotoxicity against human WS1 cells assessed as cell viability after 48 hrs. Conditions: WS1, 48 h. In kind it is cell-based. The method in brief: as §1

Take `CC1(C)CC[C@]23CC[C@]4(C)[C@H](CC[C@@H]5[C@@]6(C)CC[C@H](O[C@H]7O[C@H](CO)[C@@H](O)[C@H](O)[C@@H]7O)C(C)(C)[C@@H]6CC[C@]54C)[C@H]2[C@@H]1OC3`: the IC50 in assay [1], in assay [2] and in assay [3] was greater than 75 µM in each case.

For `CC1(C)CC[C@]23CC[C@]4(C)[C@H](CC[C@@H]5[C@@]6(C)CC[C@H](O[C@@H]7O[C@H](CO)[C@@H](O)[C@H](O)[C@H]7O)C(C)(C)[C@@H]6CC[C@]54C)[C@H]2[C@@H]1OC3`, the IC50 came out at 31 µM in assay [1], 40 µM in assay [2] and 40 µM in assay [3].

`CC1(C)CC[C@]23CC[C@]4(C)[C@H](CC[C@@H]5[C@@]6(C)CC[C@H](O)C(C)(C)[C@@H]6CC[C@]54C)[C@H]2[C@H]1OC3=O`: the IC50 in assay [1], in assay [2] and in assay [3] was greater than 75 µM throughout.

Turning to `C=C(C)[C@@H]1CC[C@]2(CO)CC[C@]3(C)[C@H](CC[C@@H]4[C@@]5(C)CC[C@H](O[C@H]6O[C@H](CO)[C@@H](O)[C@H](O)[C@@H]6O)C(C)(C)[C@@H]5CC[C@]43C)[C@@H]12`, the half-maximal inhibitory concentration (IC50) stood at 7.3 µM in assay [1], 10.1 µM in assay [2] and 5.1 µM in assay [3].

Consider `C=C(C)[C@@H]1CC[C@]2(CO)CC[C@]3(C)[C@H](CC[C@@H]4[C@@]5(C)CC[C@H](O[C@@H]6OC[C@@H](O)[C@H](O)[C@H]6O)C(C)(C)[C@@H]5CC[C@]43C)[C@@H]12`, for which the IC50 in assay [1], in assay [2] and in assay [3] was greater than 75 µM each time.

With `CC1(C)CC[C@]23CC[C@]4(C)[C@H](CC[C@@H]5[C@@]6(C)CC[C@H](O[C@@H]7OC[C@@H](O)[C@H](O)[C@H]7O)C(C)(C)[C@@H]6CC[C@]54C)[C@H]2[C@@H]1OC3`, the IC50 in assay [1], in assay [2] and in assay [3] was greater than 75 µM each time.

`C[C@@H]1O[C@H](O[C@H]2CC[C@]3(C)[C@H]4CC[C@@H]5[C@H]6[C@@H]7OC(=O)[C@@]6(CCC7(C)C)CC[C@@]5(C)[C@]4(C)CC[C@H]3C2(C)C)[C@@H](O)[C@@H](O)[C@@H]1O`: the IC50 in assay [1], in assay [2] and in assay [3] was greater than 75 µM each time.

Take `C[C@@H]1O[C@H](O[C@H]2CC[C@]3(C)[C@H]4CC[C@@H]5[C@H]6[C@@H]7OC[C@@]6(CCC7(C)C)CC[C@@]5(C)[C@]4(C)CC[C@H]3C2(C)C)[C@@H](O)[C@@H](O)[C@@H]1O`: the IC50 in assay [1], in assay [2] and in assay [3] was greater than 75 µM in each case.

For `C=C(C)[C@@H]1CC[C@]2(C(=O)O)CC[C@]3(C)[C@H](CC[C@@H]4[C@@]5(C)CC[C@H](O[C@@H]6O[C@H](CO)[C@H](O)[C@H](O)[C@H]6O)C(C)(C)[C@@H]5CC[C@]43C)[C@@H]12`, the IC50 in assay [1], in assay [2] and in assay [3] was greater than 75 µM each time.

In the case of `C=C(C)[C@@H]1CC[C@]2(CO)CC[C@]3(C)[C@H](CC[C@@H]4[C@@]5(C)CC[C@H](O[C@@H]6O[C@H](CO)[C@H](O)[C@H](O)[C@H]6O)C(C)(C)[C@@H]5CC[C@]43C)[C@@H]12`, the IC50 in assay [1], in assay [2] and in assay [3] was greater than 75 µM throughout.

As to `CC1(C)CC[C@]23CC[C@]4(C)[C@H](CC[C@@H]5[C@@]6(C)CC[C@H](O[C@H]7OC[C@H](O)[C@H](O)[C@H]7O)C(C)(C)[C@@H]6CC[C@]54C)[C@H]2[C@@H]1OC3`, the IC50 in assay [1], in assay [2] and in assay [3] was greater than 75 µM each time.

`CC1(C)CC[C@]23CC[C@]4(C)[C@H](CC[C@@H]5[C@@]6(C)CC[C@H](O[C@H]7OC[C@H](O)[C@H](O)[C@H]7O)C(C)(C)[C@@H]6CC[C@]54C)[C@H]2[C@@H]1OC3=O`: the IC50 in assay [1], in assay [2] and in assay [3] was greater than 75 µM throughout.

With `C=C(C)[C@@H]1CC[C@]2(CO)CC[C@]3(C)[C@H](CC[C@@H]4[C@@]5(C)CC[C@H](O[C@@H]6O[C@H](CO)[C@@H](O)[C@H](O)[C@H]6O)C(C)(C)[C@@H]5CC[C@]43C)[C@@H]12`, the IC50 in assay [1], in assay [2] and in assay [3] was greater than 75 µM throughout.

Take `C=C(C)[C@@H]1CC[C@]2(C(=O)O)CC[C@]3(C)[C@H](CC[C@@H]4[C@@]5(C)CC[C@H](O[C@@H]6O[C@H](CO)[C@@H](O)[C@H](O)[C@H]6O)C(C)(C)[C@@H]5CC[C@]43C)[C@@H]12`: the IC50 in assay [1] was greater than 75 µM.

On to `CC1(C)CC[C@]23CC[C@]4(C)[C@H](CC[C@@H]5[C@@]6(C)CC[C@H](O[C@@H]7O[C@H](CO)[C@H](O)[C@H](O)[C@H]7O)C(C)(C)[C@@H]6CC[C@]54C)[C@H]2[C@@H]1OC3=O`, for which the IC50 in assay [1], in assay [2] and in assay [3] was greater than 75 µM in each case.

For the compound `CC1(C)CC[C@]23CC[C@]4(C)[C@H](CC[C@@H]5[C@@]6(C)CC[C@H](O[C@@H]7O[C@H](CO)[C@H](O)[C@H](O)[C@H]7O)C(C)(C)[C@@H]6CC[C@]54C)[C@H]2[C@@H]1OC3`, the IC50 amounted to 30 µM in assay [1], 40 µM in assay [2] and 30 µM in assay [3].

`CC1(C)CC[C@]23CC[C@]4(C)[C@H](CC[C@@H]5[C@@]6(C)CC[C@H](O[C@@H]7O[C@H](CO)[C@@H](O)[C@H](O)[C@H]7O)C(C)(C)[C@@H]6CC[C@]54C)[C@H]2[C@@H]1OC3=O`: the IC50 in assay [1], in assay [2] and in assay [3] was greater than 75 µM in each case.

Consider `CC1(C)CC[C@]23CC[C@]4(C)[C@H](CC[C@@H]5[C@@]6(C)CC[C@H](O)C(C)(C)[C@@H]6CC[C@]54C)[C@H]2[C@H]1OC3` [ALLOBETULIN], for which the IC50 in assay [1], in assay [2] and in assay [3] was greater than 75 µM each time.

Turning to `C=C(C)[C@@H]1CC[C@]2(C(=O)O)CC[C@]3(C)[C@H](CC[C@@H]4[C@@]5(C)CC[C@H](OC(C)=O)C(C)(C)[C@@H]5CC[C@]43C)[C@@H]12`, the IC50 in assay [1] was 18 µM; in assay [2], 20 µM; in assay [3], 57 µM.

Regarding `C=C(C)[C@@H]1CC[C@]2(C(=O)O)CC[C@]3(C)[C@H](CC[C@@H]4[C@@]5(C)CC[C@H](O[C@@H]6OC[C@@H](O)[C@H](O)[C@H]6O)C(C)(C)[C@@H]5CC[C@]43C)[C@@H]12`, the IC50 was 15 µM in assay [1], 18 µM in assay [2] and 20 µM in assay [3].

For `C=C(C)[C@@H]1CC[C@]2(C(=O)O)CC[C@]3(C)[C@H](CC[C@@H]4[C@@]5(C)CC[C@H](O[C@H]6O[C@H](CO)[C@@H](O)[C@H](O)[C@@H]6O)C(C)(C)[C@@H]5CC[C@]43C)[C@@H]12`, the IC50 in assay [1] worked out at 34 µM; in assay [2], 15 µM; in assay [3] it was 13 µM.

Turning to `CC1(C)CC[C@]23CC[C@]4(C)[C@H](CC[C@@H]5[C@@]6(C)CC[C@H](O[C@H]7O[C@H](CO)[C@@H](O)[C@H](O)[C@@H]7O)C(C)(C)[C@@H]6CC[C@]54C)[C@H]2[C@@H]1OC3=O`, the IC50 in assay [1], in assay [2] and in assay [3] was greater than 75 µM each time.

With `CC1(C)CC[C@]23CC[C@]4(C)[C@H](CC[C@@H]5[C@@]6(C)CC[C@H](O[C@@H]7OC[C@@H](O)[C@H](O)[C@H]7O)C(C)(C)[C@@H]6CC[C@]54C)[C@H]2[C@@H]1OC3=O`, the IC50 in assay [1], in assay [2] and in assay [3] was greater than 75 µM in each case.

The IC50 is the concentration that gives 50% inhibition.

The record behind these values is ChEMBL document CHEMBL1149652, “Synthesis and structure-activity relationship study of cytotoxic germanicane- and lupane-type 3beta-O-monodesmosidic saponins starting from betulin” (Bioorg Med Chem, 2007).
